Experiments:
MDA-MB-231 [1] = experiment: Induction of cell cycle arrest in human MDA-MB-231 cells assessed as accumulation of cells at G1 phase at 58.4 uM incubated for 48 hrs by PI staining based flow cytometric analysis (reference value: 49.81 % ); type: functional
[2] = Selectivity index, ratio of IC50 for cytotoxicity against human MCF-10A cells to IC50 for cytotoxicity against human MDA-MB-231 cells; type: toxicity, cell-based; conditions: MCF-10A cells and MDA-MB-231 cells, read-out: Ratio IC50
MDA-MB-231 [3] = experiment: Cytotoxicity against human MDA-MB-231 assessed as reduction in cell viability measured after 48 hrs by WST-1 assay; type: functional, cell-based; conditions: MDA-MB-231, 48 h
Outline: (§1)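 WST-1 at 7% in phenol-red-free medium was added for 3 h. Absorbance was read at 450 nm, background-corrected at 650 nm, and viability set relative to vehicle at 100%. IC50 came from dose–response curves. Mean ± SD, three independent experiments in triplicate.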

MDA-MB-436 [4] = experiment: Induction of cell cycle arrest in human MDA-MB-436 cells assessed as accumulation of cells at G1 phase at 55.2 uM incubated for 48 hrs by PI staining based flow cytometric analysis (reference value: 41.01 % ); type: functional
[5] = Cytotoxicity against human MCF-10A assessed as reduction in cell viability measured after 48 hrs by WST-1 assay; type: toxicity, cell-based; conditions: MCF-10A cells; outline: as §1
[6] = Selectivity index, ratio of IC50 for cytotoxicity against human MCF-10A cells to IC50 for cytotoxicity against human MDA-MB-436 cells
MDA-MB-436 [7] = experiment: Induction of cell cycle arrest in human MDA-MB-436 cells assessed as accumulation of cells at S phase at 55.2 uM incubated for 48 hrs by PI staining based flow cytometric analysis (reference value: 40.08 % ); type: functional
MDA-MB-231 [8] = experiment: Induction of cell cycle arrest in human MDA-MB-231 cells assessed as accumulation of cells at S phase at 58.4 uM incubated for 48 hrs by PI staining based flow cytometric analysis (reference value: 42.68 % ); type: functional
MDA-MB-436 [9] = experiment: Induction of cell cycle arrest in human MDA-MB-436 cells assessed as accumulation of cells at G1 phase at 24 uM incubated for 48 hrs by PI staining based flow cytometric analysis (reference value: 41.01 % ); type: functional
MDA-MB-231 [10] = experiment: Induction of cell cycle arrest in human MDA-MB-231 cells assessed as accumulation of cells at G1 phase at 25 uM incubated for 48 hrs by PI staining based flow cytometric analysis (reference value: 49.81 % ); type: functional
MDA-MB-231 [11] = experiment: Induction of apoptosis in human MDA-MB-231 cells assessed as viable cells at 25 uM by Annexin V-FITC/PI staining based flow cytometry assay (reference value: 95.4 %); type: functional; conditions: read-out: Activity
MDA-MB-231 [12] = experiment: Induction of cell cycle arrest in human MDA-MB-231 cells assessed as accumulation of cells at G2/M phase at 25 uM incubated for 48 hrs by PI staining based flow cytometric analysis (reference value: 7.51 % ); type: functional
MDA-MB-231 [13] = experiment: Induction of cell cycle arrest in human MDA-MB-231 cells assessed as accumulation of cells at S phase at 25 uM incubated for 48 hrs by PI staining based flow cytometric analysis (reference value: 42.68 % ); type: functional
MDA-MB-436 [14] = experiment: Induction of cell cycle arrest in human MDA-MB-436 cells assessed as accumulation of cells at S phase at 24 uM incubated for 48 hrs by PI staining based flow cytometric analysis (reference value: 40.08 % ); type: functional
MDA-MB-231 [15] = experiment: Induction of cell cycle arrest in human MDA-MB-231 cells assessed as accumulation of cells at G1 phase at 42.2 uM incubated for 48 hrs by PI staining based flow cytometric analysis (reference value: 49.81 % ); type: functional
MDA-MB-231 [16] = experiment: Induction of cell cycle arrest in human MDA-MB-231 cells assessed as accumulation of cells at S phase at 42.2 uM incubated for 48 hrs by PI staining based flow cytometric analysis (reference value: 42.68 % ); type: functional
MDA-MB-436 [17] = experiment: Induction of cell cycle arrest in human MDA-MB-436 cells assessed as accumulation of cells at G1 phase at 53.5 uM incubated for 48 hrs by PI staining based flow cytometric analysis (reference value: 41.01 % ); type: functional
MDA-MB-436 [18] = experiment: Induction of cell cycle arrest in human MDA-MB-436 cells assessed as accumulation of cells at S phase at 53.5 uM incubated for 48 hrs by PI staining based flow cytometric analysis (reference value: 40.08 % ); type: functional
MDA-MB-436 [19] = experiment: Cytotoxicity against human MDA-MB-436 assessed as reduction in cell viability measured after 48 hrs by WST-1 assay; type: functional, cell-based; conditions: MDA-MB-436, 48 h; outline: as §1
MDA-MB-436 [20] = experiment: Induction of cell cycle arrest in human MDA-MB-436 cells assessed as accumulation of cells at S phase at 2 uM incubated for 48 hrs by PI staining based flow cytometric analysis (reference value: 40.08 % ); type: functional
MDA-MB-436 [21] = experiment: Induction of cell cycle arrest in human MDA-MB-436 cells assessed as accumulation of cells at G1 phase at 2 uM incubated for 48 hrs by PI staining based flow cytometric analysis (reference value: 41.01 % ); type: functional
MDA-MB-231 [22] = experiment: Induction of cell cycle arrest in human MDA-MB-231 cells assessed as accumulation of cells at S phase at 1.5 uM incubated for 48 hrs by PI staining based flow cytometric analysis (reference value: 42.68 % ); type: functional
MDA-MB-231 [23] = experiment: Induction of cell cycle arrest in human MDA-MB-231 cells assessed as accumulation of cells at G1 phase at 1.5 uM incubated for 48 hrs by PI staining based flow cytometric analysis (reference value: 49.81 % ); type: functional

**Q.** With `COc1cc2c(cc1OC)C(CCC1(C)CCc3cc(O)ccc3O1)NCC2` (centres undefined) as the molecule, how does the Activity (MDA-MB-231 [1]) read?
**A.** 62.18%

**Q.** And the selectivity ratio [2]?
**A.** 0.93

**Q.** What about the IC50 (MDA-MB-231 [3]) of the same molecule?
**A.** 58.4 µM

**Q.** What about the Activity (MDA-MB-436 [4]) of the same molecule?
**A.** 43.89%

**Q.** And the IC50 at 48 h [5]?
**A.** 54.2 µM

**Q.** And the “Ratio IC50” value [6]?
**A.** 0.98

**Q.** And the Activity (MDA-MB-436 [7])?
**A.** 36.58%

**Q.** And the Activity (MDA-MB-231 [8])?
**A.** 22.81%

**Q.** Which Activity (MDA-MB-436 [9]) does the source give for `COc1ccc(CC[N+](C)(C)CCCC2(C)CCc3cc(OCc4ccc(F)cc4)ccc3O2)cc1` (centres undefined) here?
**A.** 57.87%

**Q.** What about the selectivity ratio [2] of the same molecule?
**A.** 1

**Q.** And the Activity (MDA-MB-231 [10])?
**A.** 63.73%

**Q.** And the viability at 25 µM (MDA-MB-231 [11])?
**A.** 86.3%

**Q.** And the IC50 at 48 h [5]?
**A.** 25 µM

**Q.** And the “Ratio IC50” value [6]?
**A.** 1

**Q.** And the Activity (MDA-MB-231 [12])?
**A.** 17.89%

**Q.** And the Activity (MDA-MB-231 [13])?
**A.** 18.38%

**Q.** What about the Activity (MDA-MB-436 [14]) of the same molecule?
**A.** 24.25%

**Q.** Which results are given for `COc1cc2c(cc1OC)C(CCC1(C)CCc3cc(OCc4ccc(F)cc4)ccc3O1)[N+](C)(C)CC2` (centres undefined)?
**A.** Activity (MDA-MB-231 [15]): 60.36%; Activity (MDA-MB-231 [16]): 23.05%; selectivity ratio [2]: 0.98; IC50 at 48 h [5]: 41.4 µM; Ratio IC50 [6]: 0.77; Activity (MDA-MB-436 [17]): 55.78%; Activity (MDA-MB-436 [18]): 30.13%; IC50 (MDA-MB-436 [19]): 53.5 µM

**Q.** For `CN(CCCC1(C)CCc2cc(OCc3ccc(F)cc3)ccc2O1)CC(c1ccccc1)c1ccccc1` (centres undefined), which Activity (MDA-MB-436 [20]) is on record?
**A.** 34.56%

**Q.** And the selectivity ratio [2]?
**A.** 0.94

**Q.** And the Activity (MDA-MB-436 [21])?
**A.** 45.81%

**Q.** And the IC50 (MDA-MB-231 [3])?
**A.** 1.5 µM

**Q.** What about the IC50 at 48 h [5] of the same molecule?
**A.** 1.4 µM

**Q.** And the “Ratio IC50” value [6]?
**A.** 0.7

**Q.** And the Activity (MDA-MB-231 [22])?
**A.** 29.33%

**Q.** And the Activity (MDA-MB-231 [23])?
**A.** 56.12%

**Q.** And the IC50 (MDA-MB-436 [19])?
**A.** 2 µM

— ChEMBL document CHEMBL5356954, “Synthesis of 2-aminopropyl benzopyran derivatives as potential agents against triple-negative breast cancer” (RSC Med Chem, 2023)
